ChEMBL document CHEMBL4400581, “First Example of Catalytic Synthesis of Difurazanohexahydrohexaazapyrenes and in Vitro Study of Their Antitumor Activity” (2019)

How the values were obtained:
[1] = test system: Jurkat; experiment: Cytotoxicity against human Jurkat cells by MTT assay; type: functional
How it was run: (§1)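 Cytotoxicity was measured by MTT assay across a range of concentrations in human tumour lines, with etoposide as the reference drug. Results are expressed as CC50.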

[2] = test system: K562; experiment: Cytotoxicity against human K562 cells by MTT assay; type: functional; how it was run: as §1
[3] = test system: U-937; experiment: Cytotoxicity against human U937 cells by MTT assay; type: functional; how it was run: as §1
[4] = test system: HeLa; experiment: Cytotoxicity against human HeLa cells by MTT assay; type: functional; how it was run: as §1
[5] = test system: U-937; experiment: Induction of apoptosis in human U937 cells assessed as live cells at 0.2 uM measured after 24 hrs by Annexin alexa fluor 488/7AAD staining based flow cytometry (reference value: 98.31%); type: functional
[6] = test system: U-937; experiment: Induction of apoptosis in human U937 cells assessed as early apoptotic cells at 0.2 uM measured after 24 hrs by Annexin alexa fluor 488/7AAD staining based flow cytometry (reference value: 1.45%); type: functional
[7] = test system: U-937; experiment: Induction of apoptosis in human U937 cells assessed as late apoptotic cells at 0.2 uM measured after 24 hrs by Annexin alexa fluor 488/7AAD staining based flow cytometry (reference value: 0.05%); type: functional
[8] = test system: U-937; experiment: Induction of apoptosis in human U937 cells assessed as necrotic cells at 0.2 uM measured after 24 hrs by Annexin alexa fluor 488/7AAD staining based flow cytometry (reference value: 0.19%); type: functional
[9] = test system: U-937; experiment: Induction of apoptosis in human U937 cells assessed as live cells at 0.1 uM measured after 24 hrs by Annexin alexa fluor 488/7AAD staining based flow cytometry (reference value: 98.31%); type: functional
[10] = test system: U-937; experiment: Induction of apoptosis in human U937 cells assessed as early apoptotic cells at 0.1 uM measured after 24 hrs by Annexin alexa fluor 488/7AAD staining based flow cytometry (reference value: 1.45%); type: functional
[11] = test system: U-937; experiment: Induction of apoptosis in human U937 cells assessed as late apoptotic cells at 0.1 uM measured after 24 hrs by Annexin alexa fluor 488/7AAD staining based flow cytometry (reference value: 0.05%); type: functional
[12] = test system: U-937; experiment: Induction of apoptosis in human U937 cells assessed as necrotic cells at 0.1 uM measured after 24 hrs by Annexin alexa fluor 488/7AAD staining based flow cytometry (reference value: 0.19%); type: functional
[13] = test system: U-937; experiment: Induction of apoptosis in human U937 cells assessed as live cells at 0.05 uM measured after 24 hrs by Annexin alexa fluor 488/7AAD staining based flow cytometry (reference value: 98.31%); type: functional
[14] = test system: U-937; experiment: Induction of apoptosis in human U937 cells assessed as early apoptotic cells at 0.05 uM measured after 24 hrs by Annexin alexa fluor 488/7AAD staining based flow cytometry (reference value: 1.45%); type: functional
[15] = test system: U-937; experiment: Induction of apoptosis in human U937 cells assessed as late apoptotic cells at 0.05 uM measured after 24 hrs by Annexin alexa fluor 488/7AAD staining based flow cytometry (reference value: 0.05%); type: functional
[16] = test system: U-937; experiment: Induction of apoptosis in human U937 cells assessed as necrotic cells at 0.05 uM measured after 24 hrs by Annexin alexa fluor 488/7AAD staining based flow cytometry (reference value: 0.19%); type: functional
[17] = test system: U-937; experiment: Induction of apoptosis in human U937 cells assessed as live cells at 0.025 uM measured after 24 hrs by Annexin alexa fluor 488/7AAD staining based flow cytometry (reference value: 98.31%); type: functional
[18] = test system: U-937; experiment: Induction of apoptosis in human U937 cells assessed as early apoptotic cells at 0.025 uM measured after 24 hrs by Annexin alexa fluor 488/7AAD staining based flow cytometry (reference value: 1.45%); type: functional
[19] = test system: U-937; experiment: Induction of apoptosis in human U937 cells assessed as late apoptotic cells at 0.025 uM measured after 24 hrs by Annexin alexa fluor 488/7AAD staining based flow cytometry (reference value: 0.05%); type: functional
[20] = test system: U-937; experiment: Induction of apoptosis in human U937 cells assessed as necrotic cells at 0.025 uM measured after 24 hrs by Annexin alexa fluor 488/7AAD staining based flow cytometry (reference value: 0.19%); type: functional
[21] = test system: U-937; experiment: Induction of apoptosis in human U937 cells measured after 24 hrs by Annexin alexa fluor 488/7AAD staining based flow cytometry; type: functional, cell-based
How it was run: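 Treated U937 cells were stained with annexin V Alexa Fluor 488 and 7AAD. Fluorescence intensity was read by flow cytometry, with etoposide run as the reference drug.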

[22] = test system: U-937; experiment: Cell cycle arrest in human U937 cells assessed as accumulation at G1 phase at 0.2 uM measured after 24 hrs by propidium iodide staining based assay (reference value: 41.98%); type: functional
How it was run: (§2)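 U937 cells were exposed to the test agent at 0.2, 0.1, 0.05 or 0.025 μM for 24 h alongside an untreated control. DNA content was measured by propidium iodide staining and flow cytometry, giving the G0/G1, S and G2+M fractions and the hypodiploid pre-G0 (sub-G1) population. Values are means ± SD of three independent experiments, compared with control (p < 0.05, p < 0.01).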

[23] = test system: U-937; experiment: Cell cycle arrest in human U937 cells assessed as accumulation at S phase at 0.2 uM measured after 24 hrs by propidium iodide staining based assay (reference value: 45.88%); type: functional; how it was run: as §2
[24] = test system: U-937; experiment: Cell cycle arrest in human U937 cells assessed as accumulation at G2 phase at 0.2 uM measured after 24 hrs by propidium iodide staining based assay (reference value: 10.7%); type: functional; how it was run: as §2
[25] = test system: U-937; experiment: Cell cycle arrest in human U937 cells assessed as accumulation at G2/G1 phase at 0.2 uM measured after 24 hrs by propidium iodide staining based assay (reference value: 1.98%); type: functional
[26] = test system: U-937; experiment: Cell cycle arrest in human U937 cells assessed as accumulation at sub-G1 phase at 0.2 uM measured after 24 hrs by propidium iodide staining based assay (reference value: 0.01%); type: functional; how it was run: as §2
[27] = test system: U-937; experiment: Cell cycle arrest in human U937 cells assessed as accumulation at super-G2 phase at 0.2 uM measured after 24 hrs by propidium iodide staining based assay (reference value: 0.45%); type: functional
[28] = test system: U-937; experiment: Cell cycle arrest in human U937 cells assessed as accumulation at G1 phase at 0.1 uM measured after 24 hrs by propidium iodide staining based assay (reference value: 41.98%); type: functional; how it was run: as §2
[29] = test system: U-937; experiment: Cell cycle arrest in human U937 cells assessed as accumulation at S phase at 0.1 uM measured after 24 hrs by propidium iodide staining based assay (reference value: 45.88%); type: functional; how it was run: as §2
[30] = test system: U-937; experiment: Cell cycle arrest in human U937 cells assessed as accumulation at G2 phase at 0.1 uM measured after 24 hrs by propidium iodide staining based assay (reference value: 10.7%); type: functional; how it was run: as §2
[31] = test system: U-937; experiment: Cell cycle arrest in human U937 cells assessed as accumulation at G2/G1 phase at 0.1 uM measured after 24 hrs by propidium iodide staining based assay (reference value: 1.98%); type: functional
[32] = test system: U-937; experiment: Cell cycle arrest in human U937 cells assessed as accumulation at sub-G1 phase at 0.1 uM measured after 24 hrs by propidium iodide staining based assay (reference value: 0.01%); type: functional; how it was run: as §2
[33] = test system: U-937; experiment: Cell cycle arrest in human U937 cells assessed as accumulation at super-G2 phase at 0.1 uM measured after 24 hrs by propidium iodide staining based assay (reference value: 0.45%); type: functional
[34] = test system: U-937; experiment: Cell cycle arrest in human U937 cells assessed as accumulation at G1 phase at 0.05 uM measured after 24 hrs by propidium iodide staining based assay (reference value: 41.98%); type: functional; how it was run: as §2
[35] = test system: U-937; experiment: Cell cycle arrest in human U937 cells assessed as accumulation at S phase at 0.05 uM measured after 24 hrs by propidium iodide staining based assay (reference value: 45.88%); type: functional; how it was run: as §2
[36] = test system: U-937; experiment: Cell cycle arrest in human U937 cells assessed as accumulation at G2 phase at 0.05 uM measured after 24 hrs by propidium iodide staining based assay (reference value: 10.7%); type: functional; how it was run: as §2
[37] = test system: U-937; experiment: Cell cycle arrest in human U937 cells assessed as accumulation at G2/G1 phase at 0.05 uM measured after 24 hrs by propidium iodide staining based assay (reference value: 1.98%); type: functional
[38] = test system: U-937; experiment: Cell cycle arrest in human U937 cells assessed as accumulation at sub-G1 phase at 0.05 uM measured after 24 hrs by propidium iodide staining based assay (reference value: 0.01%); type: functional; how it was run: as §2
[39] = test system: U-937; experiment: Cell cycle arrest in human U937 cells assessed as accumulation at super-G2 phase at 0.05 uM measured after 24 hrs by propidium iodide staining based assay (reference value: 0.45%); type: functional
[40] = test system: U-937; experiment: Cell cycle arrest in human U937 cells assessed as accumulation at G1 phase at 0.025 uM measured after 24 hrs by propidium iodide staining based assay (reference value: 41.98%); type: functional; how it was run: as §2
[41] = test system: U-937; experiment: Cell cycle arrest in human U937 cells assessed as accumulation at S phase at 0.025 uM measured after 24 hrs by propidium iodide staining based assay (reference value: 45.88%); type: functional; how it was run: as §2
[42] = test system: U-937; experiment: Cell cycle arrest in human U937 cells assessed as accumulation at G2 phase at 0.025 uM measured after 24 hrs by propidium iodide staining based assay (reference value: 10.7%); type: functional; how it was run: as §2
[43] = test system: U-937; experiment: Cell cycle arrest in human U937 cells assessed as accumulation at G2/G1 phase at 0.025 uM measured after 24 hrs by propidium iodide staining based assay (reference value: 1.98%); type: functional
[44] = test system: U-937; experiment: Cell cycle arrest in human U937 cells assessed as accumulation at sub-G1 phase at 0.025 uM measured after 24 hrs by propidium iodide staining based assay (reference value: 0.01%); type: functional; how it was run: as §2
[45] = test system: U-937; experiment: Cell cycle arrest in human U937 cells assessed as accumulation at super-G2 phase at 0.025 uM measured after 24 hrs by propidium iodide staining based assay (reference value: 0.45%); type: functional

C1CCCC(N2CN3c4nonc4N4CN(C5CCCCCC5)CN5c6nonc6N(C2)C3C45)CC1 (stereo not given)
Activity [1]: Dose-dependent effect | CC50 [1]: 570 nM | Activity [2]: Dose-dependent effect | CC50 [2]: 690 nM | Activity [3]: Dose-dependent effect | CC50 [3]: 590 nM | Activity [4]: Dose-dependent effect | CC50 [4]: 1210 nM

C1CC1N1CN2c3nonc3N3CN(C4CC4)CN4c5nonc5N(C1)C2C34 (stereo not given)
Activity [1]: Dose-dependent effect | CC50 [1]: 270 nM | Activity [2]: Dose-dependent effect | CC50 [2]: 310 nM | Activity [3]: Dose-dependent effect | CC50 [3]: 250 nM | Activity [4]: Dose-dependent effect | CC50 [4]: 420 nM

C1CC2CC1CC2N1CN2c3nonc3N3CN(C4CC5CCC4C5)CN4c5nonc5N(C1)C2C34 (stereo not given)
Activity [1]: Dose-dependent effect | CC50 [1]: 160 nM | Activity [2]: Dose-dependent effect | CC50 [2]: 210 nM | Activity [3]: Dose-dependent effect | CC50 [3]: 110 nM | Activity [4]: Dose-dependent effect | CC50 [4]: 320 nM | Activity [5]: 23.18% | Activity [6]: 19.35% | Activity [7]: 53.07% | Activity [8]: 4.4% | Activity [9]: 42.25% | Activity [10]: 15.52% | Activity [11]: 40.93% | Activity [12]: 1.31% | Activity [13]: 60.65% | Activity [14]: 10.94% | Activity [15]: 27.01% | Activity [16]: 1.4% | Activity [17]: 71.74% | Activity [18]: 10.44% | Activity [19]: 16.54% | Activity [20]: 1.28% | Activity [21]: Dose-dependent effect | Activity [22]: 17.74% | Activity [23]: 38.89% | Activity [24]: 3.12% | Activity [25]: 1.91% | Activity [26]: 20.66% | Activity [27]: 1.38% | Activity [28]: 34.01% | Activity [29]: 32.87% | Activity [30]: 2.83% | Activity [31]: 1.98% | Activity [32]: 16.73% | Activity [33]: 0.94% | Activity [34]: 30.09% | Activity [35]: 41.7% | Activity [36]: 3.29% | Activity [37]: 1.93% | Activity [38]: 11.01% | Activity [39]: 2.07% | Activity [40]: 35.15% | Activity [41]: 48.65% | Activity [42]: 4.11% | Activity [43]: 1.98% | Activity [44]: 6.37% | Activity [45]: 2.28%
